pIC50: −log10 of the molar value. Activity calls are given as the source filed them. No cut-off for these calls is given here.
Assays:
[1] = test system: HL-60; experiment: Induction of apoptosis in human HL60 cells assessed as loss of mitochondrial membrane potential at 5 uM after 24 hrs by rodamine-123 staining-based flow cytometric analysis (reference value: 6%); format: functional
[2] = test system: PC-3; experiment: Growth inhibition of human PC3 cells at 50 uM after 48 hrs by sulpharhodamine B assay; format: functional; settings: PC-3, 48 h, read-out: GI
Summary of the method: (§1)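 Cells grown in RPMI-1640/MEM with 10% FCS, penicillin/streptomycin, 37 °C, 5% CO2. Seeded in 96-well plates, allowed to adhere overnight, then exposed 48 h to analogs in DMSO (vehicle <0.2% in controls). TCA-fixed, stained with 0.4% SRB in 1% acetic acid, dye solubilized in 10 mM Tris base, OD 570 nm (ref 620 nm). Mean ± SD of three experiments run in triplicate.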

[3] = test system: IMR-32; experiment: Growth inhibition of human IMR32 cells at 10 uM after 48 hrs by sulpharhodamine B assay; format: functional; settings: IMR-32, 48 h, read-out: GI
Summary of the method: (§2)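 This is the SRB protein-stain assay on adherent cells in RPMI-1640/MEM with 10% FCS. Each compound in DMSO (vehicle <0.2%) was applied at a single fixed concentration for 48 h. Cells were fixed with TCA and stained with SRB, and the dye was solubilised in Tris and read at 570/620 nm. Percent growth inhibition is relative to vehicle-treated controls, reported as mean ± SD of three experiments run in triplicate.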

[4] = test system: IMR-32; experiment: Growth inhibition of human IMR32 cells at 5 uM after 48 hrs by sulpharhodamine B assay; format: functional; settings: IMR-32, 48 h, read-out: GI; summary of the method: as §2
[5] = test system: MCF7; experiment: Growth inhibition of human MCF7 cells at 5 uM after 48 hrs by sulpharhodamine B assay; format: functional; settings: MCF7, 48 h, read-out: GI; summary of the method: as §2
[6] = test system: DU-145; experiment: Growth inhibition of human DU145 cells at 5 uM after 48 hrs by sulpharhodamine B assay; format: functional; settings: DU-145, 48 h, read-out: GI; summary of the method: as §2
[7] = test system: DU-145; experiment: Growth inhibition of human DU145 cells at 10 uM after 48 hrs by sulpharhodamine B assay; format: functional; settings: DU-145, 48 h, read-out: GI; summary of the method: as §2
[8] = test system: THP-1; experiment: Growth inhibition of human THP1 cells at 50 uM after 48 hrs by sulpharhodamine B assay; format: functional; settings: THP-1, 48 h, read-out: GI; summary of the method: as §1
[9] = test system: MCF7; experiment: Growth inhibition of human MCF7 cells at 20 uM after 48 hrs by sulpharhodamine B assay; format: functional; settings: MCF7, 48 h, read-out: GI; summary of the method: as §2
[10] = test system: IMR-32; experiment: Growth inhibition of human IMR32 cells at 50 uM after 48 hrs by sulpharhodamine B assay; format: functional; settings: IMR-32, 48 h, read-out: GI; summary of the method: as §2
[11] = test system: HL-60; experiment: Induction of apoptosis in human HL60 cells assessed as DNA fragmentation after 24 hrs by agarose gel electrophoresis; format: functional, cell-based
Summary of the method: (§3)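 HL-60 cells (2×10^6/well/2 mL) treated 24 h in 6-well plates. DNA extracted with phenol:chloroform:isoamyl alcohol, ethanol-precipitated, run on 1% agarose at 80 V for 1.5 h in TAE.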

[12] = test system: THP-1; experiment: Growth inhibition of human THP1 cells at 20 uM after 48 hrs by sulpharhodamine B assay; format: functional; settings: THP-1, 48 h, read-out: GI; summary of the method: as §1
[13] = test system: HL-60; experiment: Induction of apoptosis in human HL60 cells assessed as increase in […] sub-G0 fraction at 5 uM by propidium iodide staining-based flow cytometric analysis (reference value: 6%); format: functional
[14] = test system: MCF7; experiment: Cytotoxicity against human MCF7 cells after 48 hrs by sulpharhodamine B assay; format: functional, cell-based; settings: MCF7, 48 h
Summary of the method: (§4)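 Cells were grown in RPMI-1640/MEM with 10% FCS and penicillin/streptomycin at 37 °C under 5% CO2, then seeded and left to adhere overnight. Analogs in DMSO (vehicle <0.2%) were added at several concentrations for 48 h. Cells were fixed with cold 50% TCA, stained with 0.4% SRB in 1% acetic acid, solubilised in 10 mM Tris, and read at OD 570/620 nm. IC50 came from non-linear regression.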

[15] = test system: HEp-2; experiment: Growth inhibition of human Hep2 cells at 5 uM after 48 hrs by sulpharhodamine B assay; format: functional; settings: HEp-2, 48 h, read-out: GI; summary of the method: as §2
[16] = test system: HL-60; experiment: Induction of apoptosis in human HL60 cells assessed as increase in […] sub-G0 fraction at 30 uM by propidium iodide staining-based flow cytometric analysis (reference value: 6%); format: functional
[17] = test system: MCF7; experiment: Growth inhibition of human MCF7 cells at 50 uM after 48 hrs by sulpharhodamine B assay; format: functional; settings: MCF7, 48 h, read-out: GI; summary of the method: as §2
[18] = test system: THP-1; experiment: Growth inhibition of human THP1 cells at 5 uM after 48 hrs by sulpharhodamine B assay; format: functional; settings: THP-1, 48 h, read-out: GI; summary of the method: as §1
[19] = test system: HL-60; experiment: Cytotoxicity against human HL60 cells after 48 hrs by sulpharhodamine B assay; format: functional, cell-based; settings: HL-60, 48 h, in the assay text read “MTT assay” for “sulpharhodamine B assay”
[20] = test system: HEp-2; experiment: Growth inhibition of human Hep2 cells at 50 uM after 48 hrs by sulpharhodamine B assay; format: functional; settings: HEp-2, 48 h, read-out: GI; summary of the method: as §2
[21] = test system: HCT-15; experiment: Growth inhibition of human HCT15 cells at 5 uM after 48 hrs by sulpharhodamine B assay; format: functional; settings: HCT-15, 48 h, read-out: GI; summary of the method: as §2
[22] = test system: MCF7; experiment: Growth inhibition of human MCF7 cells at 10 uM after 48 hrs by sulpharhodamine B assay; format: functional; settings: MCF7, 48 h, read-out: GI; summary of the method: as §2
[23] = test system: DU-145; experiment: Growth inhibition of human DU145 cells at 20 uM after 48 hrs by sulpharhodamine B assay; format: functional; settings: DU-145, 48 h, read-out: GI; summary of the method: as §2
[24] = test system: HEp-2; experiment: Growth inhibition of human Hep2 cells at 30 uM after 48 hrs by sulpharhodamine B assay; format: functional; settings: HEp-2, 48 h, read-out: GI; summary of the method: as §2
[25] = test system: HL-60; experiment: Induction of apoptosis in human HL60 cells assessed as increase in […] sub-G0 fraction at 20 uM by propidium iodide staining-based flow cytometric analysis (reference value: 6%); format: functional
[26] = test system: A549; experiment: Cytotoxicity against human A549 cells after 48 hrs by sulpharhodamine B assay; format: functional, cell-based; settings: A549, 48 h; summary of the method: as §4
[27] = test system: DU-145; experiment: Cytotoxicity against human DU145 cells after 48 hrs by sulpharhodamine B assay; format: functional, cell-based; settings: DU-145, 48 h; summary of the method: as §4
[28] = test system: HL-60; experiment: Induction of apoptosis in human HL60 cells assessed as DNA fragmentation at 20 uM after 24 hrs by agarose gel electrophoresis; format: functional, cell-based; summary of the method: as §3
[29] = test system: HL-60; experiment: Induction of apoptosis in human HL60 cells assessed as DNA fragmentation at 40 uM after 24 hrs by agarose gel electrophoresis; format: functional, cell-based; summary of the method: as §3

Structure (SMILES)	Activity [1]	inhibition of growth at 50 µM [2]	inhibition of growth at 10 µM [3]	inhibition of growth at 5 µM [4]	inhibition of growth at 5 µM [5]	inhibition of growth at 5 µM [6]	inhibition of growth at 10 µM [7]	inhibition of growth at 50 µM [8]	inhibition of growth at 20 µM [9]	inhibition of growth at 50 µM [10]	inhibition of growth at 20 µM [12]	Activity [13]	pIC50 [14]	inhibition of growth at 5 µM [15]	Activity [16]	inhibition of growth at 50 µM [17]	inhibition of growth at 5 µM [18]	pIC50 [19]	inhibition of growth at 50 µM [20]	inhibition of growth at 5 µM [21]	other results
COc1ccc(/C=C/[C@](C)(/C=C/c2ccc(O)cc2)CCC=C(C)C)cc1	20.6%	93%	32%	13%	24%	20%	57%	86%	50%	69%	78%	8%	4.64	23%	66%	77%	53%	5.70	62%	28%	Activity [11]: Dose-dependent effect; inhibition of growth at 10 µM [22]: 37%; inhibition of growth at 20 µM [23]: 73%; inhibition of growth at 30 µM [24]: 45%; Activity [25]: 54%; pIC50 [26]: 4.92; pIC50 [27]: 4.96
CC1C(C(C)(C)O)CCC1(C)/C=C/c1ccc(O)cc1 (stereo not given)	17.9%	86%	50%	46%	27%	32%	50%	93%	50%	85%	76%	12%	4.66	17%	68%	79%	54%	5.74	65%	29%	Activity [28]: Active; inhibition of growth at 10 µM [22]: 32%; inhibition of growth at 20 µM [23]: 54%; inhibition of growth at 30 µM [24]: 53%; Activity [25]: 48%; pIC50 [26]: 4.77; pIC50 [27]: 4.85; Activity [29]: Active

— ChEMBL document CHEMBL1944511, “Bakuchiol derivatives as novel and potent cytotoxic agents: a report” (Eur J Med Chem, 2012)
